Measurements published in ChEMBL document CHEMBL3864121, “Development of ebsulfur analogues as potent antibacterials against methicillin-resistant Staphylococcus aureus” (Bioorg Med Chem, 2016).
Converted amounts (≈) assume the structure as drawn.

Legend:
Type in all cases: functional
[1] = system: Staphylococcus epidermidis; test: Antibacterial activity against Staphylococcus epidermidis ATCC 35984 measured after overnight incubation by broth double-dilution method; settings: RP62A
Summary of the method: (§1)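 MIC by broth double-dilution in Mueller-Hinton medium. Re-testing at the time-kill inoculum used 1×10^6 CFU/mL.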

Staphylococcus aureus [2] = test: Antibacterial activity against methicillin-resistant Staphylococcus aureus USA300 measured after overnight incubation by broth double-dilution method
Summary of the method: (§2)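 MIC by broth double-dilution in liquid Mueller-Hinton medium. Values are reported in µg/mL.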

Staphylococcus aureus [3] = test: Antibacterial activity against methicillin-resistant Staphylococcus aureus 2 measured after overnight incubation by broth double-dilution method; summary of the method: as §2
Staphylococcus aureus [4] = test: Antibacterial activity against methicillin-resistant Staphylococcus aureus C7 measured after overnight incubation by broth double-dilution method; summary of the method: as §2
Enterococcus faecalis [5] = test: Antibacterial activity against Enterococcus faecalis ATCC 49533 measured after overnight incubation by broth double-dilution method; summary of the method: as §1
Staphylococcus aureus [6] = test: Antibacterial activity against methicillin-resistant Staphylococcus aureus S22 measured after overnight incubation by broth double-dilution method; summary of the method: as §2
Staphylococcus aureus [7] = test: Antibacterial activity against methicillin-resistant Staphylococcus aureus G6 measured after overnight incubation by broth double-dilution method; summary of the method: as §2
[8] = system: Mycolicibacterium smegmatis; test: Antibacterial activity against Mycobacterium smegmatis MC2-155 measured after overnight incubation by broth double-dilution method; settings: str. MC2 155; summary of the method: as §2
Staphylococcus aureus [9] = test: Antibacterial activity against methicillin-resistant Staphylococcus aureus BRS3 measured after overnight incubation by broth double-dilution method; summary of the method: as §2
Enterococcus = test: Antibacterial activity against Vancomycin-resistant Enterococcus measured after overnight incubation by broth double-dilution method; summary of the method: as §2
Staphylococcus aureus [10] = test: Antibacterial activity against methicillin-resistant Staphylococcus aureus C14 measured after overnight incubation by broth double-dilution method; summary of the method: as §2
Staphylococcus aureus [11] = test: Antibacterial activity against methicillin-resistant Staphylococcus aureus USA100 measured after overnight incubation by broth double-dilution method; summary of the method: as §2
Staphylococcus aureus [12] = test: Antibacterial activity against methicillin-resistant Staphylococcus aureus S24 measured after overnight incubation by broth double-dilution method; summary of the method: as §2
Staphylococcus aureus [13] = test: Antibacterial activity against methicillin-resistant Staphylococcus aureus S17 measured after overnight incubation by broth double-dilution method; summary of the method: as §2
Enterococcus faecium = test: Antibacterial activity against Enterococcus faecium BM4105-RF measured after overnight incubation by broth double-dilution method; summary of the method: as §2
Listeria monocytogenes = test: Antibacterial activity against Listeria monocytogenes ATCC 19115 measured after overnight incubation by broth double-dilution method; summary of the method: as §1
Staphylococcus aureus [14] = test: Antibacterial activity against methicillin-resistant Staphylococcus aureus 1 measured after overnight incubation by broth double-dilution method; summary of the method: as §2
Staphylococcus aureus [15] = test: Antibacterial activity against methicillin-resistant Staphylococcus aureus C19 measured after overnight incubation by broth double-dilution method; summary of the method: as §2
Staphylococcus aureus [16] = test: Antibacterial activity against methicillin-resistant Staphylococcus aureus S14 measured after overnight incubation by broth double-dilution method; summary of the method: as §2
Staphylococcus aureus [17] = test: Antibacterial activity against methicillin-resistant Staphylococcus aureus NRS4 measured after overnight incubation by broth double-dilution method; summary of the method: as §2
Staphylococcus aureus [18] = test: Antibacterial activity against methicillin-resistant Staphylococcus aureus G12 measured after overnight incubation by broth double-dilution method; summary of the method: as §2
Staphylococcus aureus [19] = test: Antibacterial activity against methicillin-resistant Staphylococcus aureus G1 measured after overnight incubation by broth double-dilution method; summary of the method: as §2
Staphylococcus aureus [20] = test: Antibacterial activity against methicillin-resistant Staphylococcus aureus G14 measured after overnight incubation by broth double-dilution method; summary of the method: as §2
Staphylococcus aureus [21] = test: Antibacterial activity against methicillin-resistant Staphylococcus aureus USA200 measured after overnight incubation by broth double-dilution method; summary of the method: as §2
Staphylococcus aureus [22] = test: Antibacterial activity against methicillin-sensitive Staphylococcus aureus ATCC 29213 measured after overnight incubation by broth double-dilution method; summary of the method: as §2
Staphylococcus aureus [23] = test: Antibacterial activity against methicillin-resistant Staphylococcus aureus NRS77 measured after overnight incubation by broth double-dilution method; summary of the method: as §2
Staphylococcus aureus [24] = test: Antibacterial activity against methicillin-sensitive Staphylococcus aureus ATCC 25923 measured after overnight incubation by broth double-dilution method; summary of the method: as §2
Staphylococcus aureus [25] = test: Antibacterial activity against methicillin-resistant Staphylococcus aureus NRS51 measured after overnight incubation by broth double-dilution method; summary of the method: as §2
Staphylococcus aureus [26] = test: Antibacterial activity against methicillin-resistant Staphylococcus aureus USA600 measured after overnight incubation by broth double-dilution method; summary of the method: as §2
Staphylococcus aureus [27] = test: Antibacterial activity against methicillin-sensitive Staphylococcus aureus ATCC 6538 measured after overnight incubation by broth double-dilution method; summary of the method: as §2
Staphylococcus aureus [28] = test: Antibacterial activity against methicillin-resistant Staphylococcus aureus C2 measured after overnight incubation by broth double-dilution method; summary of the method: as §2
Staphylococcus aureus [29] = test: Antibacterial activity against methicillin-resistant Staphylococcus aureus C16 measured after overnight incubation by broth double-dilution method; summary of the method: as §2
Enterococcus faecalis [30] = test: Antibacterial activity against Enterococcus faecalis ATCC 29212 measured after overnight incubation by broth double-dilution method; summary of the method: as §1
Staphylococcus aureus [31] = test: Antibacterial activity against methicillin-resistant Staphylococcus aureus ATCC 33591 measured after overnight incubation by broth double-dilution method; summary of the method: as §2
Staphylococcus aureus [32] = test: Antibacterial activity against methicillin-resistant Staphylococcus aureus C1 measured after overnight incubation by broth double-dilution method; summary of the method: as §2

Structure (SMILES) | MIC [1] [µg/mL] | MIC (Staphylococcus aureus [2]) [µg/mL] | MIC (Staphylococcus aureus [3]) [µg/mL] | MIC (Staphylococcus aureus [4]) [µg/mL] | MIC (Enterococcus faecalis [5]) [µg/mL] | MIC (Staphylococcus aureus [6]) [µg/mL] | MIC (Staphylococcus aureus [7]) [µg/mL] | MIC [8] [µg/mL] | MIC (Staphylococcus aureus [9]) [µg/mL] | MIC (Enterococcus) [µg/mL] | MIC (Staphylococcus aureus [10]) [µg/mL] | MIC (Staphylococcus aureus [11]) [µg/mL] | MIC (Staphylococcus aureus [12]) [µg/mL] | MIC (Staphylococcus aureus [13]) [µg/mL] | MIC (Enterococcus faecium) [µg/mL] | MIC (Listeria monocytogenes) [µg/mL] | MIC (Staphylococcus aureus [14]) [µg/mL] | MIC (Staphylococcus aureus [15]) [µg/mL] | MIC (Staphylococcus aureus [16]) [µg/mL] | MIC (Staphylococcus aureus [17]) [µg/mL] | further results
O=c1c2ccccc2sn1CCCc1ccccc1 | 2 (≈ 7.42 µM) | 2 (≈ 7.42 µM) | 2 (≈ 7.42 µM) | 2 (≈ 7.42 µM) | > 125 | 3.9 (≈ 14.5 µM) | 2 (≈ 7.42 µM) | 3.9 (≈ 14.5 µM) | 3.9 (≈ 14.5 µM) | 0.5 (≈ 1.86 µM) | 3.9 (≈ 14.5 µM) | 2 (≈ 7.42 µM) | 2 (≈ 7.42 µM) | 2 (≈ 7.42 µM) | 15.6 (≈ 57.9 µM) | 2 (≈ 7.42 µM) | 0.5 (≈ 1.86 µM) | 2 (≈ 7.42 µM) | ≤ 0.25 | 2 (≈ 7.42 µM) | MIC (Staphylococcus aureus [18]): 2 µg/mL (≈ 7.42 µM); MIC (Staphylococcus aureus [19]): 0.5 µg/mL (≈ 1.86 µM); MIC (Staphylococcus aureus [20]): 2 µg/mL (≈ 7.42 µM); MIC (Staphylococcus aureus [21]): 3.9 µg/mL (≈ 14.5 µM); MIC (Staphylococcus aureus [22]): 2 µg/mL (≈ 7.42 µM); MIC (Staphylococcus aureus [23]): 2 µg/mL (≈ 7.42 µM); MIC (Staphylococcus aureus [24]): 2 µg/mL (≈ 7.42 µM); MIC (Staphylococcus aureus [25]): 2 µg/mL (≈ 7.42 µM); MIC (Staphylococcus aureus [26]): 3.9 µg/mL (≈ 14.5 µM); MIC (Staphylococcus aureus [27]): 3.9 µg/mL (≈ 14.5 µM); MIC (Staphylococcus aureus [28]): 2 µg/mL (≈ 7.42 µM); MIC (Staphylococcus aureus [29]): 3.9 µg/mL (≈ 14.5 µM); MIC (Enterococcus faecalis [30]): 15.6 µg/mL (≈ 57.9 µM); MIC (Staphylococcus aureus [31]): 1 µg/mL (≈ 3.71 µM); MIC (Staphylococcus aureus [32]): 2 µg/mL (≈ 7.42 µM)
O=c1c2ccccc2sn1C1CCCCCCC1 | 3.9 (≈ 14.9 µM) | 7.8 (≈ 29.8 µM) | 3.9 (≈ 14.9 µM) | 3.9 (≈ 14.9 µM) | 15.6 (≈ 59.7 µM) | 7.8 (≈ 29.8 µM) | 2 (≈ 7.65 µM) | 3.9 (≈ 14.9 µM) | 3.9 (≈ 14.9 µM) | 1 (≈ 3.83 µM) | 2 (≈ 7.65 µM) | 7.8 (≈ 29.8 µM) | 3.9 (≈ 14.9 µM) | 2 (≈ 7.65 µM) | 15.6 (≈ 59.7 µM) | > 125 | 3.9 (≈ 14.9 µM) | 2 (≈ 7.65 µM) | 1 (≈ 3.83 µM) | 0.5 (≈ 1.91 µM) | MIC (Staphylococcus aureus [18]): 2 µg/mL (≈ 7.65 µM); MIC (Staphylococcus aureus [19]): 1 µg/mL (≈ 3.83 µM); MIC (Staphylococcus aureus [20]): 3.9 µg/mL (≈ 14.9 µM); MIC (Staphylococcus aureus [21]): 7.8 µg/mL (≈ 29.8 µM); MIC (Staphylococcus aureus [22]): 2 µg/mL (≈ 7.65 µM); MIC (Staphylococcus aureus [23]): 2 µg/mL (≈ 7.65 µM); MIC (Staphylococcus aureus [24]): > 125 µg/mL; MIC (Staphylococcus aureus [25]): 2 µg/mL (≈ 7.65 µM); MIC (Staphylococcus aureus [26]): 7.8 µg/mL (≈ 29.8 µM); MIC (Staphylococcus aureus [27]): 2 µg/mL (≈ 7.65 µM); MIC (Staphylococcus aureus [28]): 3.9 µg/mL (≈ 14.9 µM); MIC (Staphylococcus aureus [29]): 3.9 µg/mL (≈ 14.9 µM); MIC (Enterococcus faecalis [30]): 15.6 µg/mL (≈ 59.7 µM); MIC (Staphylococcus aureus [31]): > 125 µg/mL; MIC (Staphylococcus aureus [32]): 3.9 µg/mL (≈ 14.9 µM)
CC(C)CCn1sc2ccccc2c1=O | 3.9 (≈ 17.6 µM) | 7.8 (≈ 35.2 µM) | 7.8 (≈ 35.2 µM) | 3.9 (≈ 17.6 µM) | 15.6 (≈ 70.5 µM) | 7.8 (≈ 35.2 µM) | 3.9 (≈ 17.6 µM) | 3.9 (≈ 17.6 µM) | 3.9 (≈ 17.6 µM) | 2 (≈ 9.04 µM) | 3.9 (≈ 17.6 µM) | 7.8 (≈ 35.2 µM) | 3.9 (≈ 17.6 µM) | 3.9 (≈ 17.6 µM) | 7.8 (≈ 35.2 µM) | > 125 | 3.9 (≈ 17.6 µM) | 3.9 (≈ 17.6 µM) | 1 (≈ 4.52 µM) | 3.9 (≈ 17.6 µM) | MIC (Staphylococcus aureus [18]): 3.9 µg/mL (≈ 17.6 µM); MIC (Staphylococcus aureus [19]): 2 µg/mL (≈ 9.04 µM); MIC (Staphylococcus aureus [20]): 7.8 µg/mL (≈ 35.2 µM); MIC (Staphylococcus aureus [21]): 7.8 µg/mL (≈ 35.2 µM); MIC (Staphylococcus aureus [22]): 3.9 µg/mL (≈ 17.6 µM); MIC (Staphylococcus aureus [23]): 3.9 µg/mL (≈ 17.6 µM); MIC (Staphylococcus aureus [24]): > 125 µg/mL; MIC (Staphylococcus aureus [25]): 7.8 µg/mL (≈ 35.2 µM); MIC (Staphylococcus aureus [26]): 7.8 µg/mL (≈ 35.2 µM); MIC (Staphylococcus aureus [27]): 3.9 µg/mL (≈ 17.6 µM); MIC (Staphylococcus aureus [28]): 3.9 µg/mL (≈ 17.6 µM); MIC (Staphylococcus aureus [29]): 7.8 µg/mL (≈ 35.2 µM); MIC (Enterococcus faecalis [30]): 7.8 µg/mL (≈ 35.2 µM); MIC (Staphylococcus aureus [31]): > 125 µg/mL; MIC (Staphylococcus aureus [32]): 3.9 µg/mL (≈ 17.6 µM)
